Source: PubChem BioAssay (Sanford-Burnham Center for Chemical Genomics)
The list is not random: actives were taken first. Their share in the collection is about 1.9%.
LMPTP inh: LMPTP phosphatase inhibitors, primary screen, biochemical, fluorescence intensity, uHTS; recombinant LMPTP-A, OMFP fluorogenic substrate; 360,000 tested, 0.22% active; inhibition, % at 20 µM; Low molecular weight phosphotyrosine protein phosphatase (Homo sapiens), P24666;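 active = compounds that cut the enzyme signal by at least half of the control window in the single-dose screen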;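 note: plate controls were DMSO wells with enzyme plus substrate for no effect and substrate without enzyme for full effect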
Target sequence (P24666 whole entry, looked up): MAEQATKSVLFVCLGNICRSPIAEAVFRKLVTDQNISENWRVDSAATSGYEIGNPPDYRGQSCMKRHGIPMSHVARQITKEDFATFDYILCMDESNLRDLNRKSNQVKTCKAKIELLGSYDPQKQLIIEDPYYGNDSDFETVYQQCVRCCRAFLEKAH
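Material: LMPTP-A; amount: 0.625 nM enzyme; doses: single 20 µM dose; times: reaction 50 min, room temperature, dark; technique: fluorescence intensity of OMFP turnover product; benchmarks: no-enzyme and uninhibited controls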
FAS-TE inh: FAS thioesterase domain inhibitors, primary screen, biochemical, fluorescence intensity, uHTS; 360,000 tested, 0.67% active; recombinant FAS-TE, OMFH fluorogenic substrate, fluorescence endpoint; inhibition, % at 15 µM; Fatty acid synthase (Homo sapiens), P49327;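 active = compounds whose normalised, plate-corrected inhibition of enzyme fluorescence in the single-dose primary screen is 50% or more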;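 note: 0% = DMSO with enzyme and 100% = substrate without enzyme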
STEP block: STEP phosphatase inhibitors, primary screen, biochemical, fluorescence intensity, uHTS. Tyrosine-protein phosphatase non-receptor type 5 (Homo sapiens), P54829. recombinant STEP, OMFP fluorogenic substrate. inhibition, % at 20 µM. 360,000 tested, 0.25% active. AID 588621, 2011;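 active = inhibition at 20 µM, scaled per plate between control wells, above about 37%, limit read from the data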;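 note: 0% = DMSO with enzyme and substrate and 100% = substrate only without enzyme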
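Assay system: isolated STEP enzyme. Buffer or medium: pH 6.0 Bis-Tris with DTT and Tween 20. Also added: fluorogenic phosphatase substrate OMFP at 25 µM final. Dosing: 20 µM, 1% DMSO. Timing: 20 min reaction, room temperature, in the dark. Measured by: fluorescence intensity, excitation 480 nm, emission 540 nm. Evaluation: normalized % inhibition.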
Scp1 inh: Scp-1 phosphatase inhibitors, primary screen, biochemical, colorimetric, uHTS. inhibition, % at 20 µM. 340,000 tested, 0.88% active. Recombinant Scp1, phosphopeptide, malachite green phosphate absorbance. AID 493091, 2011. Carboxy-terminal domain RNA polymerase II polypeptide A small phosphatase 1 (Homo …;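 active = inhibition above about 50% at 20 µM, limit read from the data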;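 note: plate controls were DMSO wells with enzyme for no effect and wells lacking enzyme for full effect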
Target sequence (Q9GZU7 76-261 limits assumed): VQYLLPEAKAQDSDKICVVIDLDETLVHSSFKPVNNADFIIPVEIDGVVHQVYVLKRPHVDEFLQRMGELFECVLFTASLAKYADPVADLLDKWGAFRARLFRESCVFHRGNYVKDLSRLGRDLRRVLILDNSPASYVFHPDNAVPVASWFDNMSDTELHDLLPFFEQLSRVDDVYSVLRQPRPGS
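Material: truncated SCP-1 phosphatase (76-261aa) / Buffer or medium: 50 mM Tris acetate pH 5.5, 0.005% Tween-20, 10 mM MgCl2 / Compound dosing: one concentration, 20 µM, with 1.0% DMSO / Incubation: 45 min room-temperature reaction, 5 min colour, 30 min stabiliser / Detection: colorimetric free-phosphate detection, absorbance 630 nm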
SUMO1 PPI mod: modulators of SUMO1 protein-protein interactions, primary screen, biochemical, uHTS; SUMO1 binding to a labelled peptide, TR-FRET, 1 h; inhibition, % at 20 µM; AID 602429, 2012; Small ubiquitin-related modifier 1 (Homo sapiens), P63165; 360,000 tested, 0.33% active; in the data active = inhibition above about 37%
Target sequence (P63165 whole entry, looked up): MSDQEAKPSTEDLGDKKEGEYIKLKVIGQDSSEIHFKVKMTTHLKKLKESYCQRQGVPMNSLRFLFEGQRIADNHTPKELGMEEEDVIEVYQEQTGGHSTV
FAS-TE inh conf: FAS thioesterase domain inhibitors, confirmation, biochemical, fluorescence intensity, single concentration | shares compounds with FAS-TE inh | recombinant FAS-TE, OMFH fluorogenic substrate | inhibition, % at 15 µM | 2,300 tested, 45% active;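 active = compounds inhibiting the enzyme by at least 50% at 15 µM in any one of the replicates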;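 note: 0% = enzyme with DMSO only and 100% = wells lacking enzyme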
An asterisk follows results filed as active; nt = no result given.

SMILES	LMPTP inh	FAS-TE inh	STEP block	Scp1 inh	SUMO1 PPI mod	FAS-TE inh conf
COc1ccc(N2CCN(C3CC(=O)N(Cc4ccccc4)C3=O)CC2)cc1 (configuration not stated)	1	1	4	-7	-2	nt
COC(=O)[C@]1(Cc2ccccc2)N[C@H](c2ccc(-c3ccccc3)cc2)[C@@H]2C(=O)N(C)C(=O)[C@@H]21	2	56*	-1	-8	-2	10
CCCCc1c(Cc2cccc(F)c2)ncn1CCc1ccccc1OC	2	12	nt	nt	7	nt
CC(C)(C)c1ccc(/C=C2\CCn3c2nc2cc(C(=O)O)ccc2c3=O)cc1	-2	84*	6	8	-17	88*
Cc1ccc(Cc2c(-c3ccc(Cl)cc3)nc3c(C)cc(Br)cn23)cc1	0	16	-4	nt	4	nt
Cc1ccc(OCC(=O)N/N=C2\CC(=O)CC(C)(C)C2)c(Br)c1	-1	1	0	-7	5	nt
Cc1nc2c(OCc3ccc(OC(F)F)cc3)cccn2c1N(C)C(=O)CCC1CCCC1	5	30	0	nt	-2	nt
COc1ccc2cc3cc(C(=O)N4CCCCC4C)oc3nc2c1 (configuration not stated)	0	75*	-6	0	-26	62*
COC(=O)[C@]1(Cc2ccccc2)N[C@H](c2ccc(-c3ccc(Cl)c(Cl)c3)cc2)[C@@H]2C(=O)N(C)C(=O)[C@@H]21	4	90*	1	-11	-9	22
CCCCCCCCN1C(=O)[C@H](CC(=O)NCc2cccc(C(F)(F)F)c2)C[C@@]2(C(=O)OCC)CCCC=C12	4	11	nt	nt	2	nt
O=C(NCc1ccc2c(c1)OCO2)c1cccc2c1C(=O)N(C1CCCCC1)C2	0	20	3	-1	3	nt
COc1ccc(NS(=O)(=O)c2cc(NC(=O)COc3ccc(OC)cc3)ccc2N2CCOCC2)cc1	4	53*	2	-6	-1	24
CCc1ccc(C2=NN(CCC(=O)NCc3cccs3)C(=O)CC2)cc1	-1	-2	5	-2	2	nt
CC(=O)Nc1ccc(C(=O)N/N=C/C2CC3C=CC2C3)cc1 (configuration not stated)	0	-4	-2	-8	1	nt
COc1ccc(C(=O)C[C@@H]2OC[C@H](Cc3ccccc3)N2S(=O)(=O)c2ccc(C)cc2)cc1OC	3	nt	nt	nt	1	nt
O=C1S/C(=C\c2ccc(O)c([N+](=O)[O-])c2)C(=O)N1Cc1cccc([N+](=O)[O-])c1	2	78*	7	1	7	51*
CN(C)S(=O)(=O)c1ccc(C(=O)Nc2cc(S(=O)(=O)Nc3ccccc3Cl)ccc2N2CCCCC2)cc1	1	73*	0	5	5	22
CN(C(=O)c1cccc(NC(=O)Cc2ccc(NC(=O)C3CCN(S(=O)(=O)c4cccc([N+](=O)[O-])c4)CC3)cc2)c1)C1CCCC1	0	59*	-2	-17	-11	25
O=C(c1ccc(Cl)cc1Cl)N1CCC(c2nc3c(nnn3Cc3ccco3)c(=O)[nH]2)CC1	2	14	2	3	4	nt
O=C(C1=NN(c2ccccc2)C2C(=O)N(c3ccccc3)C(=O)C12)c1ccccc1 (configuration not stated)	0	24	0	-13	-8	nt
Cc1cc(Cl)ccc1-c1nc(NC(C)C)nc2ccsc12	3	16	-2	nt	-1	nt
C/C(CC(=O)Nc1ccc2c(c1)OCCO2)=N\NC(=O)COc1cccc(C)c1	1	-1	-3	-5	4	nt
O=C(C1=NN(c2ccccc2)C2C(=O)N(c3ccccc3Cl)C(=O)C12)c1ccccc1 (configuration not stated)	3	52*	-2	-16	-7	-17
COc1cccc(NC(=O)CN2C(=O)COc3ccc(S(=O)(=O)N4CCC(C)CC4)cc32)c1	2	61*	-1	2	1	66*
